Assay results taken from PubChem BioAssay.
Inconclusive results are not listed. Activity calls are given as the source filed them.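 Rule for the calls, unless noted: active = viability increase at or above a cutoff of the median across tested compounds plus 3 SD (cut at about 8.5% in these data, passing the limit was not always enough); inconclusive = some gains above the cutoff, reason not given; inactive = the rest.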

What was measured:
[1] = S. cerevisiae growth inhibition in permissive medium (OD615), pilot counter-assay for S. cerevisiae lifespan shortening project, permissive growth control (AID 705;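 active = growth inhibition above 25% in both replicates, a cutoff set 3 SD above the mean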); details: OD615, 24 h, at 10 µM, active compounds read high
Outline: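 System: S. cerevisiae with engineered DeaD lifespan system. Medium: SC raffinose/galactose permissive medium. Doses: single compound dose of 10 µM, 0.25% DMSO final. Schedule: 24 h exposure, 30 °C. Measured by: OD615 turbidity read. Read-out: growth inhibition.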

[2] = S. cerevisiae growth inhibition in restrictive medium, OD615, pilot screen, restrictive growth control, yeast lifespan reduction project (AID 706;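 active = growth inhibition above a set limit, 3 SD over mean compound inhibition, in both replicates, cut at about 43% in these data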;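 note: modified DeaD lifespan yeast strain shifted to restrictive glucose medium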); details: OD615, 48 h, at 10 µM, active compounds read high
Outline: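 Assay system – genetically modified Saccharomyces cerevisiae, DeaD replicative lifespan assay strain · Medium – CSMM-D glucose medium · Doses – 10 µM compound, 0.25% DMSO · Times – 4 h pre-incubation, 48 h exposure at 30 °C · Signal – optical density at 615 nm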

[3] = doxorubicin toxicity protection in MRP-1 cells – H69AR cells, CellTiter-Glo, duplicate, MRP-1 activator project, pilot screen (AID 807); details: H69AR viability with doxorubicin, CellTiter-Glo luminescence; at 10 µM; active compounds read high;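 note: compound pretreatment 18-22 h then 72 h combined with doxorubicin; 0% = doxorubicin alone and 100% = vehicle without doxorubicin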
[4] = viability of HCT116 without oncogenic beta-catenin – human colon tumor cells, pilot screen (AID 823;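 active = cell viability at or below a set limit in both duplicate runs, the limit being the all-compound median minus 4 SD, cut at about 23% in these data, passing the limit was not always enough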;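 note: 0% = wells killed by 20 µM Hyamine and 100% = untreated DMSO cell wells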); details: HCT116 beta-catenin knockout viability, CellTiter-Glo, 60 h; at 10 µM; active compounds read low
[5] = viability of PTEN-null HCT116 cells – cell-based, HCT116 clonal line, CellTiter-Glo, pilot screen (AID 824;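 active = viability at or below 27.92% in each of two runs, the all-compound median minus 4 SD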;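 note: 0% = 20 µM Hyamine control and 100% = vehicle cell control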); details: HCT116 PTEN-deleted viability, 60 h, at 10 µM, active compounds read low
[6] = RAM pathway blockade in budding yeast – dse1pr::URA3 reporter, 5-FOA selection, pilot screen (AID 869;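 active = inhibition over a set limit, the all-compound mean plus 3 SD, in both replicate runs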;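 note: 0% = DMSO wells with no growth and 100% = 10 µM 1-NA-PP1 with full growth; RAM network block rescues cells from 5-FOA so hits raise OD615 growth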); details: S. cerevisiae dse1pr::URA3 5-FOA growth, OD615, 2 d; at 10 µM; active compounds read high; strain carries analog-sensitive mutant Cbk1 kinase
[7] = RAM signaling pathway blockade in yeast – S. cerevisiae, Pdr1DBD-CYC8 efflux-inhibited sensitized strain, primary screen (AID 1298;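 active = RAM network inhibition above 8.4% in each of two replicates, 3 SD over the compound average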;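 note: 0% = DMSO untreated cells without growth and 100% = 10 µM 1-NA-PP1 full growth; higher means more yeast growth rescued from 5-FOA killing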); details: S. cerevisiae cbk1-as DSE1-URA3 strain, 5-FOA growth OD615, 2 d; at 50 µM; active compounds read high

CN1CCN(C(=O)C2CCC(CNS(=O)(=O)c3cccc4cccnc34)CC2)CC1 (configuration not stated)
inactive: growth inhibition [1] 4.4% | growth inhibition [2] 2.39% | viability increase [3] -0.86% | viability [4] 99% | viability [5] 100% | inhibition [6] 1.58% | RAM network inhibition [7] 0.46%

COc1ccc(N(CC(=O)NCc2cccnc2)S(=O)(=O)c2c(C)nn(C)c2C)cc1
inactive: growth inhibition [1] -19.9% | growth inhibition [2] -19.4% | viability increase [3] -1.49% | viability [4] 98.5% | viability [5] 95.2% | inhibition [6] 1.57% | RAM network inhibition [7] 7.6%

C=CCNc1nc2c(c(=O)n(C)c(=O)n2C)n1Cc1ccc(F)cc1
inactive: growth inhibition [1] -0.85% | growth inhibition [2] -2.67% | viability increase [3] -2.03% | viability [4] 63.3% | viability [5] 66.9% | inhibition [6] 0.835% | RAM network inhibition [7] 2.3%

CC(C)c1ccc2c(c1)C(=O)NC(C)(C)C2
inactive: growth inhibition [1] -8.81% | growth inhibition [2] -11.3% | viability increase [3] -2.07% | viability [4] 116% | viability [5] 97.8% | inhibition [6] 1.88% | RAM network inhibition [7] 4.27%

Nc1c(C(=O)c2ccc(Br)s2)oc2ccccc12
inactive: growth inhibition [1] -9.21% | growth inhibition [2] -4.51% | viability increase [3] -5.46% | viability [4] 88.8% | viability [5] 88.7% | inhibition [6] -0.045% | RAM network inhibition [7] 2.7%

COC(=O)C1=CN(C)C=C(C(=O)OC)C1c1ccsc1
inactive: growth inhibition [1] -5% | growth inhibition [2] -4.37% | viability increase [3] -0.22% | viability [4] 104% | viability [5] 89.3% | inhibition [6] 1.96% | RAM network inhibition [7] 0.41%

Cc1ccc(N(C(C)C(=O)O)S(=O)(=O)c2cccnc2)cc1 (configuration not stated)
inactive: growth inhibition [1] 2.72% | growth inhibition [2] 0.165% | viability increase [3] -1.52% | viability [4] 95.1% | viability [5] 101% | inhibition [6] -0.19% | RAM network inhibition [7] 1.61%

CCN1CCN(C(=O)Cn2c(=O)sc3ccccc32)CC1
inactive: growth inhibition [1] -10.6% | growth inhibition [2] 4.76% | viability increase [3] -2.64% | viability [4] 107% | viability [5] 96.6% | inhibition [6] -0.225% | RAM network inhibition [7] 0.05%

Cc1c(C(=O)N2CCCC2)oc2c1-c1[nH]ncc1CC2
inactive: growth inhibition [1] -15.2% | growth inhibition [2] -14.4% | viability increase [3] -1.8% | viability [4] 105% | viability [5] 94.2% | inhibition [6] 0.715% | RAM network inhibition [7] 2.08%

Cc1nc2ccccc2n1-c1ccccc1
inactive: growth inhibition [1] -0.46% | growth inhibition [2] 10.2% | viability increase [3] 0.08% | viability [4] 89.1% | viability [5] 96.4% | inhibition [6] 0.185% | RAM network inhibition [7] 4.25%

CC(=O)N1CCN(c2ccc(NCc3ccc(C)s3)cc2)CC1
inactive: growth inhibition [1] -5.79% | growth inhibition [2] 8.29% | viability increase [3] -2.32% | viability [4] 99% | viability [5] 95% | inhibition [6] 1.92% | RAM network inhibition [7] 7.94%

Cc1noc(C)c1S(=O)(=O)N(CC(=O)NCc1ccc(Cl)cc1)c1ccc2c(c1)OCO2
inactive: growth inhibition [1] -13.6% | growth inhibition [2] -7.5% | viability increase [3] -3.36% | viability [4] 104% | viability [5] 97.9% | inhibition [6] 2.81% | RAM network inhibition [7] 1%

CC1CCCC(NC(=O)CSc2nnnn2C)C1C (configuration not stated)
inactive: growth inhibition [1] -6.17% | growth inhibition [2] -10.1% | viability increase [3] 1.61% | viability [4] 95.5% | viability [5] 101% | inhibition [6] 1.29% | RAM network inhibition [7] 2.27%

O=C(Cc1ccccc1)Nc1c(C(=O)N2CCOCC2)cnn1-c1ccccc1
inactive: growth inhibition [1] 6.39% | growth inhibition [2] -23.4% | viability increase [3] -1.59% | viability [4] 93.5% | viability [5] 97% | inhibition [6] 1.21% | RAM network inhibition [7] 1.24%

O=C(Nc1ccccc1C(=O)N1CCN(Cc2ccccc2)CC1)c1ccccn1
inactive: growth inhibition [1] -4.94% | growth inhibition [2] -10.1% | viability increase [3] -2.39% | viability [4] 93.3% | viability [5] 96.2% | inhibition [6] -0.045% | RAM network inhibition [7] 6.33%

COc1ccc(C2C(C(=O)NCc3ccccn3)c3ccccc3C(=O)N2C)cc1OC (configuration not stated)
inactive: growth inhibition [1] -4.72% | growth inhibition [2] -0.835% | viability increase [3] -0.8% | viability [4] 101% | viability [5] 101% | inhibition [6] 1.01% | RAM network inhibition [7] 0.74%

Cc1cccc(NS(=O)(=O)c2ccccc2)n1
inactive: growth inhibition [1] -4.51% | growth inhibition [2] 11.2% | viability increase [3] 2.49% | viability [4] 106% | viability [5] 104% | inhibition [6] 0.75% | RAM network inhibition [7] 0.26%

Cn1nnnc1P(=O)(c1ccccc1)c1ccccc1
inactive: growth inhibition [1] 0.165% | growth inhibition [2] 0.5% | viability increase [3] 0.85% | viability [4] 103% | viability [5] 102% | inhibition [6] 0.995% | RAM network inhibition [7] 1.32%

COc1ccc(CCNS(=O)(=O)c2ccc3c(c2)oc(=O)n3C)cc1OC
inactive: growth inhibition [1] -5.33% | growth inhibition [2] -1.19% | viability increase [3] -0.83% | viability [4] 105% | viability [5] 94.2% | inhibition [6] 2.37% | RAM network inhibition [7] 0.8%

COCc1cc(CN2CCCC2)c(O)c2ncccc12
inactive: growth inhibition [1] -11.1% | growth inhibition [2] -11.6% | viability increase [3] 0.15% | inhibition [6] -0.255% | RAM network inhibition [7] 5.55%
active: viability [4] 8.07% | viability [5] 11.3%

CN(CCc1ccccn1)C(=O)Nc1ccc(F)cc1
inactive: growth inhibition [1] -7.65% | growth inhibition [2] -14.7% | viability increase [3] -1.63% | viability [4] 108% | viability [5] 98% | inhibition [6] 0.71% | RAM network inhibition [7] 5.39%

COc1cc(OC)cc(C(=O)OCn2nnc3ccccc3c2=O)c1
inactive: growth inhibition [1] -9.62% | growth inhibition [2] -4.46% | viability increase [3] -0.87% | viability [4] 101% | viability [5] 96.1% | inhibition [6] 1.33% | RAM network inhibition [7] 7.22%

COc1cccc(C2CC(c3ccc(C(C)C)cc3)n3nc(N)nc3N2)c1 (configuration not stated)
inactive: growth inhibition [1] -2.39% | growth inhibition [2] 3.09% | viability increase [3] 0.91% | viability [4] 97.1% | viability [5] 95.7% | inhibition [6] 1.5% | RAM network inhibition [7] 3.94%

CCOC(=O)Cc1csc(NC(=O)CN(C)S(=O)(=O)c2cccc3cccnc23)n1
inactive: growth inhibition [1] -11.1% | growth inhibition [2] -7.54% | viability increase [3] -4.61% | viability [4] 93.5% | viability [5] 81.7% | inhibition [6] 1.14% | RAM network inhibition [7] 4.44%

CCOc1ccc(C2c3c(oc4cc(C)c(C)cc4c3=O)C(=O)N2CCCN(C)C)cc1OC (configuration not stated)
inactive: growth inhibition [1] -3.33% | growth inhibition [2] -1.7% | viability increase [3] -1.6% | viability [4] 108% | viability [5] 98% | inhibition [6] -0.13% | RAM network inhibition [7] -0.66%

O=C(Nc1nc2c(s1)CCCC2)c1ccc(Br)o1
inactive: growth inhibition [1] 6.52% | growth inhibition [2] -10.8% | viability increase [3] -4.11% | viability [4] 62.4% | viability [5] 64.6% | inhibition [6] 1.8% | RAM network inhibition [7] 4.86%

Brc1ccc(-c2noc(COc3ccc4c(c3)CCC4)n2)o1
inactive: growth inhibition [1] -10.2% | growth inhibition [2] -11.6% | viability increase [3] 2.86% | viability [4] 95.8% | viability [5] 105% | inhibition [6] 1.22% | RAM network inhibition [7] 4.46%

Cc1cc(C)c(S(=O)(=O)N2CCN(CCO)CC2)c(C)c1
inactive: growth inhibition [1] 4.04% | growth inhibition [2] 10.5% | viability increase [3] 0.8% | viability [4] 108% | viability [5] 97.4% | inhibition [6] 1.64% | RAM network inhibition [7] 2.45%

Cc1cccc(C2CC(c3ccc(F)cc3)Nc3nc(N)nn32)c1 (configuration not stated)
inactive: growth inhibition [1] -1.75% | growth inhibition [2] 18.4% | viability increase [3] 0.42% | viability [4] 92.3% | viability [5] 77.1% | inhibition [6] 0.09% | RAM network inhibition [7] 0.31%

Cc1cc(OCCN2CCCC2)ccc1C(C)C
inactive: growth inhibition [1] -4.67% | growth inhibition [2] -1.01% | viability increase [3] -1.29% | viability [4] 89.1% | viability [5] 91.3% | inhibition [6] 2.1% | RAM network inhibition [7] 8.59%

Cc1csc2ncc(C(=O)Nc3ccc4c(c3)OCCO4)c(=O)n12
inactive: growth inhibition [1] -13.1% | growth inhibition [2] -17.3% | viability increase [3] -2.34% | viability [4] 102% | viability [5] 97.5% | inhibition [6] 2.96% | RAM network inhibition [7] 6.97%

COc1cc(C(c2sc3nc(C)nn3c2O)N2CCc3ccccc3C2)cc(OC)c1OC (configuration not stated)
inactive: growth inhibition [1] 3.55% | growth inhibition [2] -1.53% | viability increase [3] -1.3% | viability [4] 110% | viability [5] 96.1% | inhibition [6] 1.23% | RAM network inhibition [7] 2.85%

CCc1nnc(NC(=O)CSc2nccn2-c2cc(C)cc(C)c2)s1
inactive: growth inhibition [1] 3.21% | growth inhibition [2] 23% | viability increase [3] -6.31% | viability [4] 86.2% | viability [5] 75.8% | inhibition [6] 0.195% | RAM network inhibition [7] -1.37%

CC(=O)OCCn1c(=O)c2cc3c(=O)n(CCOC(C)=O)c(=O)c3cc2c1=O
inactive: growth inhibition [1] -7.22% | growth inhibition [2] -6.18% | viability increase [3] -0.09% | viability [4] 101% | viability [5] 98.3% | inhibition [6] 1.84% | RAM network inhibition [7] 1.25%

CCOC(=O)N1CCN(c2ncnc3nc[nH]c23)CC1
inactive: growth inhibition [1] -8.7% | growth inhibition [2] -10.1% | viability increase [3] -1.85% | viability [4] 109% | viability [5] 106% | inhibition [6] 0.595% | RAM network inhibition [7] 4.23%

CCOC(=O)c1ccc(NC(=O)C2CCCN(S(=O)(=O)c3cnc[nH]3)C2)cc1 (configuration not stated)
inactive: growth inhibition [1] 2.33% | growth inhibition [2] 2.53% | viability increase [3] 0.94% | viability [4] 105% | viability [5] 96.7% | inhibition [6] 0.31% | RAM network inhibition [7] 2.17%
